Granule exo inh: blocks lytic granule exocytosis; TALL-104 LAMP-1 surface exposure, flow cytometry; cells stimulated with thapsigargin and PMA; inhibition, % at 10 µM; 0.66% of 360,000 active; AID 651702;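 active = inhibition above about 55%, limit read from the data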
ABHD5 PLIN5 PPI: blocks binding of human ABHD5 to perilipin-5; Q00G26+Q8WTS1; Split G. princeps luciferase complementation, luminescence, 4 h; inhibition, % at 4 µM; 0.78% of 360,000 active; AID 602281;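 active = inhibition above the mean inhibition across every tested compound plus 3 SD, cut at about 22% in these data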;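 note: 0% = DMSO only wells and the 100% control is not disclosed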
UPR CHOP act: activators of apoptotic arm of unfolded protein response (CHOP) | CHO-CHOP luciferase reporter, UPR activation, luminescence; percent of tunicamycin response over DMSO baseline | 0.34% of 330,000 active | activation, % at 10 µM;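 active = at 10 µM dose, activation of 40% or more, normalized to positive control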;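 note: 100% = tunicamycin at 10 µg/mL and 0% = DMSO alone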
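Assay system: CHO-CHOP cells, stable luciferase reporter of PERK-eIF2a-CHOP signalling / Buffer or medium: F12 plus 10% serum / Compound dosing: one dose, 10 µM in 0.5% DMSO / Times: 6 h compound treatment, 37 °C / Technique: luciferase luminescence / Read-out: % reporter activation, DMSO baseline versus tunicamycin full activation / Benchmarks: tunicamycin and DMSO controls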
UPR XBP1 act: activators of adaptive arm of unfolded protein response (XBP1); CHO-XBP1 luciferase reporter, IRE1-XBP1 UPR activation, luminescence; percent of tunicamycin response, DMSO as zero; activation, % at 20 µM; 0.33% of 330,000 active; AID 463104;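 active = versus positive control, 20 µM dose yields 30% or more activation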;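 note: 100% = tunicamycin at 10 µg/mL and 0% = DMSO only wells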
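Assay system: CHO-XBP1 luciferase reporter cells; Schedule: 6 h treatment, 37 °C; Detection: glow luminescence from Steady-Glo reagent; Benchmarks: high control tunicamycin 10 µg/mL final, low control DMSO vehicle only.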
Mdm2 MdmX PPI: inhibitors of human Mdm2/MdmX interaction; O15151+Q00987; SaOS-2 split-luciferase Mdm2/MdmX complementation, luminescence; inhibition, % at 8 µM; 3% of 330,000 active; AID 485346;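 active = inhibition of at least 50% at 8 µM in the primary screen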
Mdm2-MdmX conf: human Mdm2/MdmX binding inhibition, confirmed | shares compounds with Mdm2 MdmX PPI | 55% of 10,000 active | inhibition, % at 8 µM | luminescent assay; in the data active = inhibition above about 40%
Full FLuc ctr: full-length luciferase inhibition in Mdm2/MdmX counter-screen. SaOS-2 full-length luciferase counterscreen, luminescence. inhibition, % at 8 µM. 77% of 6,200 active. shares compounds with Mdm2 MdmX PPI. AID 504607;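 active = mean inhibition at 8 µM reaching about 37%, which flags the compound as non-specific, limit read from the data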;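 note: p53-null SaOS-2 cells with luciferase driven by a doxycycline-inducible promoter; compound on cells about two nights before reading with doxycycline added after day one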
An asterisk follows results filed as active; / = no result shown. Sampled rows, rich in hits. Any-hit rate of the full collection: about 4%.

SMILES	Granule exo inh	ABHD5 PLIN5 PPI	UPR CHOP act	UPR XBP1 act	Mdm2 MdmX PPI	Mdm2-MdmX conf	others
COc1ccc(-c2c(C#Cc3ccc(N(C)C)cc3)c3ccccc3n2C)cc1	0	-7	3	4	52*	9
Cc1ccc(-n2nc3c(=O)n(CC(=O)NCc4ccccc4)nc(C)c3c2C)cc1	21	1	1	-2	3	/
O=C(CN1C(=O)/C(=C\c2ccc(F)cc2)Oc2ccccc21)N1CCN(c2ccccn2)CC1	1	1	6	19	79*	32	Full FLuc ctr=79*
COc1cccc(NC(=O)CN(c2ccccc2OC)S(=O)(=O)c2cccs2)c1	-4	-7	-1	0	0	/
Cc1cc(NCc2ccccn2)n2nc(C)c(-c3ccc(Cl)cc3)c2n1	6	2	12	11	61*	21
Cc1cc(Br)ccc1SCC(=O)OC/C(O)=C(\C#N)c1nc2ccccc2[nH]1	0	3	1	0	83*	-2
Cc1ccc(COc2ccc(S(=O)(=O)N3CCCC3)cc2C(N)=O)cc1	53	2	-1	-2	9	/
Cc1ccccc1CS(=O)(=O)c1cnc2ccccc2n1	1	6	-1	-3	55*	24
CCOC(=O)c1sc2nc(CSc3ccccc3)nc(N3CCCN(C)CC3)c2c1C	32	12	2	17	74*	43*	Full FLuc ctr=63*
CCOc1cc(CNc2ccc(N3CCOCC3)cc2)cc(Br)c1OCC	4	-11	3	-3	-4	/
C=CCC[C@@H](Cc1ccc(F)cc1)C(=O)OC[C@H](Cc1c[nH]c2ccccc12)NC(=O)[C@@H](CC=C)CC(=O)N[C@H](CO)Cc1ccccc1	6	-6	15	1	44	/
COc1ccc(N2CCN(CCCn3c(=S)[nH]c4ccccc4c3=O)CC2)cc1	26	11	0	-7	86*	67*	Full FLuc ctr=47*
CCOC(=O)c1nc2sc(C)c(C)c2c(=O)[nH]1	1	4	6	-3	10	/
Oc1ccc(/C=N/Nc2ccnc3cc(Cl)ccc23)c(O)c1	3	6	10	2	27	/
Cc1cc(N/N=C/c2ccccc2O)nc(-c2ccccc2O)n1	-3	-3	4	4	72*	72*	Full FLuc ctr=46*
COc1ccc(C2CC(c3ccccc3)=NN2c2ccc(S(N)(=O)=O)cc2)cc1OC (stereo not given)	5	4	0	-2	-9	/
CCN1CCN(Cc2ccc(NC(=O)c3ccc(C)c(NC(=O)c4nccn4C)c3)cc2C(F)(F)F)CC1	4	4	-1	-2	21	/
CCc1nc2c(OCC3COc4ccccc4O3)cccn2c1N(C)C(=O)c1cccc(OC)c1 (stereo not given)	-15	5	/	/	/	/
O=[N+]([O-])c1ccc(O)c(-c2nc(-c3ccccc3)c(-c3cccs3)[nH]2)c1	-2	-5	7	9	85*	89*	Full FLuc ctr=49*
CCC(C)Sc1cccc(-c2nc3ccc(Cl)cn3c2NCc2ccccc2)c1 (stereo not given)	4	-23	10	3	66*	9
COc1ccc(-c2cc(C(=O)N/N=C/c3sccc3C)c3ccccc3n2)c(OC)c1	4	-2	0	-1	88*	87*	Full FLuc ctr=31
CCOC(=O)N1CCC(c2cc(=O)n3[nH]c(-c4ccccc4)cc3n2)CC1	-1	5	0	-1	-11	/
O=C(CSc1nnc(-c2cccs2)n1-c1ccccc1)Nc1ccccc1	0	0	2	5	69*	8
O=C(COc1ccc(-n2cnnn2)cc1)Nc1ccc(F)c(Cl)c1	0	0	1	-3	1	/
COc1cc(-c2ccc3oc(-c4ccsc4)c(C#CC4(O)CCCCC4)c3c2)cc(OC)c1OC	5	-5	2	7	52*	9
Cc1ccc(/C(N)=N/OC(=O)c2ccc(Cl)cc2Cl)cc1	2	2	4	-2	31	/
COc1ccccc1-c1nnc2n1N=C(c1ccc(O)c(O)c1)CS2	0	2	-2	17	50*	58*	Full FLuc ctr=140*
CC(=O)c1ccc2c(c1)N(CCCN(C)C)c1ccccc1S2	0	2	/	/	/	/

Compound activity deposited in PubChem by several laboratories.
